# Test results as given in ChEMBL document CHEMBL2040844, “Anthranilic acid-based diamides derivatives incorporating aryl-isoxazoline pharmacophore as potential anticancer agents: design, synthesis and biological evaluation” (Eur J Med Chem, 2012).
# Experiments:
# SGC-7901 [1] = experiment: Cytotoxicity against human SGC7901 cells after 72 hrs by MTT assay; assay type: functional, cell-based; conditions: SGC-7901, 72 h
# Procedure, shortened: (§1)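 MTT assay. Cells were seeded at 2 × 10⁴ per well, grown to subconfluence, then exposed to serial dilutions of compound in test medium for 72 h at 37 °C in humidified 5% CO₂. MTT was added for 4 h, formazan was dissolved in DMSO, and absorbance was read at 570 nm. IC50 values were derived from dose-response. Triplicate wells, three independent experiments; 5-FU served as positive control.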
# MCF7 [2] = experiment: Growth inhibition of human MCF7 cells at 40 ug/ml after 72 hrs by MTT assay; assay type: functional; conditions: MCF7, 72 h, read-out: GI
# Procedure, shortened: (§2)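 Single-concentration screen at 40 µg/mL, reported as % cell growth inhibition. Cells were seeded at 2 × 10⁴ per well, grown to subconfluence, then treated for 72 h at 37 °C in humidified 5% CO₂. MTT was added for 4 h, formazan was dissolved in DMSO, and absorbance was read at 570 nm. Triplicate wells, three independent experiments; 5-FU served as positive control.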
# MCF7 [3] = experiment: Cytotoxicity against human MCF7 cells after 72 hrs by MTT assay; assay type: functional, cell-based; conditions: MCF7, 72 h; procedure, shortened: as §1
# SGC-7901 [4] = experiment: Growth inhibition of human SGC7901 cells at 40 ug/ml after 72 hrs by MTT assay; assay type: functional; conditions: SGC-7901, 72 h, read-out: GI; procedure, shortened: as §2
# HepG2 [5] = experiment: Growth inhibition of human HepG2 cells at 40 ug/ml after 72 hrs by MTT assay; assay type: functional; conditions: HepG2, 72 h, read-out: GI; procedure, shortened: as §2
# NCI-H460 [6] = experiment: Cytotoxicity against human NCI-H460 cells after 72 hrs by MTT assay; assay type: functional, cell-based; conditions: NCI-H460, 72 h; procedure, shortened: as §1
# BGC-823 [7] = experiment: Cytotoxicity against human BGC823 cells after 72 hrs by MTT assay; assay type: functional, cell-based; conditions: for IC50: BGC-823, 72 h; procedure, shortened: as §1
# NCI-H460 [8] = experiment: Growth inhibition of human NCI-H460 cells at 40 ug/ml after 72 hrs by MTT assay; assay type: functional; conditions: NCI-H460, 72 h, read-out: GI; procedure, shortened: as §2
# BGC-823 [9] = experiment: Growth inhibition of human BGC823 cells at 40 ug/ml after 72 hrs by MTT assay; assay type: functional; conditions: BGC-823, 72 h, read-out: GI; procedure, shortened: as §2
# HepG2 [10] = experiment: Cytotoxicity against human HepG2 cells after 72 hrs by MTT assay; assay type: functional, cell-based; conditions: for IC50: HepG2, 72 h; procedure, shortened: as §1
Compound,IC50 (SGC-7901 [1]) [µM],inhibition of growth at 40 µg/mL (MCF7 [2]) [%],IC50 (MCF7 [3]) [µM],inhibition of growth at 40 µg/mL (SGC-7901 [4]) [%],inhibition of growth at 40 µg/mL (HepG2 [5]) [%],IC50 (NCI-H460 [6]) [µM],IC50 (BGC-823 [7]) [µM],inhibition of growth at 40 µg/mL (NCI-H460 [8]) [%],inhibition of growth at 40 µg/mL (BGC-823 [9]) [%],IC50 (HepG2 [10]) [µM],Activity (BGC-823 [7]),Activity (HepG2 [10])
CCCNC(=O)c1cc(Cl)cc(C)c1NC(=O)C1CC(c2cc(OC)c(OC)c(OC)c2)=NO1 (configuration not stated),> 100,29.1,> 100,15.4,21.1,> 100,> 100,9.5,28,> 100,,
COc1cc(C2=NOC(C(=O)Nc3c(C)cc(Cl)cc3C(=O)NC3CCCCC3)C2)cc(OC)c1OC (configuration not stated),36.8,62.7,22.4,60.2,64,24.7,23.3,74,69.7,34.8,Dose-dependent effect,Dose-dependent effect
Cc1cc(Cl)cc2c(=O)oc(C3CC(c4ccc(Cl)cc4)=NO3)nc12 (configuration not stated),68.8,37.7,68.7,35.6,52.4,41.9,54.4,58.1,31.5,43.6,,
Cc1cc(Cl)cc(C(=O)NC2CCCCC2)c1NC(=O)C1CC(c2ccc(Cl)cc2)=NO1 (configuration not stated),,9.6,,3.1,15.6,,,15.1,18.3,,,
COc1cc(C2=NOC(c3nc4c(C)cc(Cl)cc4c(=O)o3)C2)cc(OC)c1OC (configuration not stated),> 100,12.4,> 100,0,16.5,> 100,> 100,0,0,> 100,,
CCN(CC)C(=O)c1cc(Cl)cc(C)c1NC(=O)C1CC(c2ccc(F)cc2)=NO1 (configuration not stated),> 100,14.4,> 100,15.8,18.2,> 100,> 100,10,36.4,> 100,,
CNC(=O)c1cc(Cl)cc(C)c1NC(=O)C1CC(c2cc(OC)c(OC)c(OC)c2)=NO1 (configuration not stated),65.5,26.1,> 100,27.3,30.6,> 100,54.1,5.5,34.1,67.6,,
Cc1cc(Cl)cc(C(=O)Nc2ccccc2)c1NC(=O)C1CC(c2ccc(F)cc2)=NO1 (configuration not stated),,17,,11.6,5.1,,,0,26.4,,,
Cc1cc(Cl)cc(C(=O)NC(C)C)c1NC(=O)C1CC(c2ccc(Cl)cc2)=NO1 (configuration not stated),,3.9,,24.2,12.3,,,10.3,38.7,,,
COc1cc(C2=NOC(C(=O)Nc3ccccc3C(=O)NC(C)C)C2)cc(OC)c1OC (configuration not stated),,0,,0,11.7,,,0,0,,,
CNC(=O)c1ccccc1NC(=O)C1CC(c2ccc(F)cc2)=NO1 (configuration not stated),,0,,0,9.1,,,0,21.4,,,
Cc1cc(Cl)cc(C(=O)NC2CCCCC2)c1NC(=O)C1CC(c2ccc(F)cc2)=NO1 (configuration not stated),,24.8,,15.6,10,,,33.3,34.3,,,
O=c1[nH]cc(F)c(=O)[nH]1 [FLUOROURACIL],6.3,80.4,12.5,80.8,81.3,2.4,4.5,89.7,85.7,4.8,,
